According to ChEMBL document CHEMBL4346679, “N, N', N″-trisubstituted guanidines: Synthesis, characterization and evaluation of their leishmanicidal activity” (Eur J Med Chem, 2019):
Active and inactive are the calls of the source. The calls are words filed in the database; no cut-off is given here.

Experiments:
[1] = Safety index, ratio of CC50 for mouse peritoneal macrophage to IC50 for promastigote stage of Leishmania amazonensis MPRO/BR/1972/M1841-LV-79; assay type: toxicity; conditions: read-out: Ratio CC50/IC50
Mus musculus [2] = assay: Mutagenic index, ratio of test compound effect to hydroxyethylcellulose effect for Swiss albino mouse assessed as frequency of micronucleated reticulocytes per 2000 cells at 100 mg/kg administered via gavage; assay type: organism-based; conditions: in vivo, po
Outline: (§1)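 Male Swiss albino mice (5 per group) received 25, 50 or 100 mg/kg by gavage. The negative control got 0.3 mL of 0.5% hydroxyethylcellulose; the positive control got cyclophosphamide 50 mg/kg ip. Micronucleated reticulocytes were counted per 2000 cells on acridine orange-stained slides. MI = treated MNRET ÷ negative-control MNRET.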

Mus musculus [3] = assay: Mutagenic index, ratio of test compound effect to hydroxyethylcellulose effect for Swiss albino mouse assessed as frequency of micronucleated reticulocytes per 2000 cells at 25 mg/kg administered via gavage; assay type: organism-based; conditions: in vivo, po; outline: as §1
Leishmania amazonensis [4] = assay: Antileishmanial activity against Leishmania amazonensis MPRO/BR/1972/M1841-LV-79 amastigotes infected in mouse peritoneal macrophages assessed as reduction in number of intracellular amastigotes at 25 uM after 72 hrs by Giemsa staining-based microscopic method relative to control; assay type: functional; set-up: scale not given: the % may be the effect or the level left
Outline: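 Infected peritoneal macrophages were treated with 25 µM of each compound, pentamidine or AmpB for 72 h. The infection index (% infected macrophages × amastigotes per infected macrophage) was compared with untreated infected cells. Data are given as mean ± SD.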

Leishmania amazonensis [5] = assay: Antileishmanial activity against Leishmania amazonensis MPRO/BR/1972/M1841-LV-79 amastigotes infected in mouse peritoneal macrophages assessed as parasite growth inhibition after 24 hrs by Giemsa staining-based microscopic method; assay type: functional, organism-based; conditions: MPRO/BR/1972/M1841-LV-79, 24 h
Outline: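 Peritoneal macrophages (3 × 10^5/well on coverslips, RPMI 1640 + 10% FBS) adhered 4 h at 37 °C, 5% CO2, then infected with stationary-phase promastigotes at 5:1 for 4 h. After washing, cells were cultured 18 h, then treated 24 h with compounds or reference drugs. Cells were methanol-fixed and Giemsa-stained. Infection index = % infected macrophages × mean amastigotes per infected cell. IC50 was fitted by regression.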

[6] = Mutagenicity in Swiss albino mouse assessed as frequency of micronucleated reticulocytes per 2000 cells at 100 mg/kg administered via gavage by acridine orange staining-based micronucleus test; assay type: toxicity, organism-based; conditions: in vivo, po
Outline: (§2)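 Male Swiss albino mice (30 ± 4 g, 5 per group) were dosed by gavage at 25, 50 or 100 mg/kg. Controls: 0.5% hydroxyethylcellulose (negative) and ip cyclophosphamide 50 mg/kg (positive). Peripheral blood was placed on acridine orange (1 mg/mL) pre-stained slides heated at 70 °C. Fluorescence microscopy used 488 nm light; micronucleated cells were counted among 2000 reticulocytes per animal.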

[7] = Mutagenicity in Swiss albino mouse assessed as frequency of micronucleated reticulocytes per 2000 cells at 50 mg/kg administered via gavage by acridine orange staining-based micronucleus test; assay type: toxicity, organism-based; conditions: in vivo, po; outline: as §2
Leishmania amazonensis [8] = assay: Antileishmanial activity against promastigote stage of Leishmania amazonensis MPRO/BR/1972/M1841-LV-79 assessed as parasite growth inhibition after 72 hrs by MTT assay; assay type: functional, organism-based; conditions: MPRO/BR/1972/M1841-LV-79, 72 h
Outline: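 Promastigotes at 1 × 10^7/mL in LIT + 10% FBS were exposed 72 h at 28 °C to ten concentrations, 0.5–100 µM (final DMSO 0.1%). Viability was read by MTT, with formazan dissolved in SDS-HCl and absorbance at 570 nm. Run in triplicate; IC50 from nonlinear regression.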

[9] = Safety index, ratio of CC50 for mouse peritoneal macrophages to IC50 for Leishmania amazonensis MPRO/BR/1972/M1841-LV-79 amastigotes infected in mouse peritoneal macrophages; assay type: toxicity; conditions: read-out: Ratio CC50/IC50
[10] = Mutagenicity in Swiss albino mouse assessed as frequency of micronucleated reticulocytes per 2000 cells at 25 mg/kg administered via gavage by acridine orange staining-based micronucleus test; assay type: toxicity, organism-based; conditions: in vivo, po; outline: as §2
[11] = Cytotoxicity against mouse peritoneal macrophages assessed as decrease in cell viability after 24 hrs by MTT assay; assay type: cell-based, Peritoneal macrophage
Outline: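 Peritoneal macrophages (1 × 10^5/well) in RPMI 1640 with 10% FBS, 25 mM HEPES and 2 mM L-glutamine were pre-incubated 4 h. They were then exposed to compounds for 24 h at 37 °C, 5% CO2. Viability was read by MTT; CC50 determined.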

Mus musculus [12] = assay: Mutagenic index, ratio of test compound effect to hydroxyethylcellulose effect for Swiss albino mouse assessed as frequency of micronucleated reticulocytes per 2000 cells at 50 mg/kg administered via gavage; assay type: organism-based; conditions: in vivo, po; outline: as §1
Leishmania amazonensis [13] = assay: Antileishmanial activity against promastigote stage of Leishmania amazonensis MPRO/BR/1972/M1841-LV-79 infected in Balb/c mouse assessed as decrease in plasma alanine aminotransferase level at 0.13 to 0.25 mg/kg, ip administered once daily for 15 days measured post-last dose; assay type: functional, organism-based
Outline: (§3)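 Female BALB/c mice (4 weeks old, 5 per group) were infected in the left hind footpad with 1 × 10^7 parasites/mL of infective promastigotes. After six weeks they received daily ip doses for 15 days: 0.13 or 0.25 mg/kg/day (from DMSO stock in PBS, 0.1% DMSO), AmpB 2 mg/kg/day in sterile water, or PBS. Controls were untreated infected and uninfected mice. At end of treatment, plasma bilirubin, AST, ALT, ALP, urea and creatinine were measured with commercial kits.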

[14] = Renal toxicity in Balb/c mouse infected with promastigote stage of Leishmania amazonensis MPRO/BR/1972/M1841-LV-79 assessed as change in plasma urea level at 0.13 to 0.25 mg/kg, ip administered once daily for 15 days measured post-last dose; assay type: organism-based; conditions: in vivo, 360 h; outline: as §3
[15] = Renal toxicity in Balb/c mouse infected with promastigote stage of Leishmania amazonensis MPRO/BR/1972/M1841-LV-79 assessed as change in plasma creatinine level at 0.13 to 0.25 mg/kg, ip administered once daily for 15 days measured post-last dose; assay type: organism-based; conditions: in vivo, 360 h; outline: as §3
Leishmania amazonensis [16] = assay: Antileishmanial activity against promastigote stage of Leishmania amazonensis MPRO/BR/1972/M1841-LV-79 infected in Balb/c mouse assessed as reduction in parasitic load at 0.13 mg/kg, ip administered once daily for 15 days by limiting dilution method relative to control; assay type: functional; set-up: scale not given: the % may be the effect or the level left
Outline: (§4)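 Footpad-infected female BALB/c mice (1 × 10^7 parasites/mL promastigotes; 5 per group) were treated from six weeks post-infection. Dosing was daily ip for 15 days: 0.13 or 0.25 mg/kg/day (PBS, 0.1% DMSO), AmpB 2 mg/kg/day, or PBS vehicle. Skin-lesion parasite burden was quantified after treatment by limiting dilution and compared with untreated infected mice. Data are mean ± SD.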

[17] = Toxicity in Balb/c mouse infected with promastigote stage of Leishmania amazonensis MPRO/BR/1972/M1841-LV-79 assessed as change in body weight at 0.13 to 0.25 mg/kg, ip administered once daily for 15 days measured during compound dosing; assay type: organism-based; conditions: in vivo, 360 h
Leishmania amazonensis [18] = assay: Antileishmanial activity against promastigote stage of Leishmania amazonensis MPRO/BR/1972/M1841-LV-79 infected in Balb/c mouse assessed as reduction in volume of foot lesions at 0.13 to 0.25 mg/kg, ip administered once daily for 15 days measured every 5 days during compound dosing by caliper method; assay type: functional, organism-based
Outline: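 Infected BALB/c mice (5 per group) were dosed daily ip for 15 days, starting six weeks after footpad inoculation: 0.13 or 0.25 mg/kg/day, AmpB 2 mg/kg/day, or PBS. Foot lesion thickness was measured with a dial caliper every 5 days.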

Leishmania amazonensis [19] = assay: Antileishmanial activity against promastigote stage of Leishmania amazonensis MPRO/BR/1972/M1841-LV-79 infected in Balb/c mouse assessed as reduction in parasitic load at 0.25 mg/kg, ip administered once daily for 15 days by limiting dilution method relative to control; assay type: functional; set-up: scale not given: the % may be the effect or the level left; outline: as §4
Leishmania amazonensis [20] = assay: Antileishmanial activity against promastigote stage of Leishmania amazonensis MPRO/BR/1972/M1841-LV-79 infected in Balb/c mouse assessed as decrease in plasma aspartate aminotransferase level at 0.13 to 0.25 mg/kg, ip administered once daily for 15 days measured post-last dose; assay type: functional, organism-based; outline: as §3
Leishmania amazonensis [21] = assay: Antileishmanial activity against promastigote stage of Leishmania amazonensis MPRO/BR/1972/M1841-LV-79 infected in Balb/c mouse assessed as decrease in plasma alkaline phosphatase level at 0.13 to 0.25 mg/kg, ip administered once daily for 15 days measured post-last dose; assay type: functional, organism-based; outline: as §3
Leishmania amazonensis [22] = assay: Antileishmanial activity against promastigote stage of Leishmania amazonensis MPRO/BR/1972/M1841-LV-79 infected in Balb/c mouse assessed as increase in plasma bilirubin level at 0.13 to 0.25 mg/kg, ip administered once daily for 15 days measured during compound dosing; assay type: functional, organism-based

Compound | selectivity ratio [1] | Activity (Leishmania amazonensis [4]) [%] | IC50 (Leishmania amazonensis [5]) [µM] | IC50 (Leishmania amazonensis [8]) [µM] | selectivity ratio [9] | CC50 at 24 h [11] [µM] | further results
O=C(/N=C(/NCc1ccccc1)Nc1ccc(I)cc1)c1ccccc1 | 38.9 | 78 | 7.1 | 15.9 | 87.1 | 619 | Ratio (Mus musculus [2]): 1.2; Ratio (Mus musculus [3]): 0.6; Activity [6]: 6; Activity [7]: 5; Activity [10]: 3; Ratio (Mus musculus [12]): 1
O=C(/N=C(/NCc1ccccc1)Nc1ccc([N+](=O)[O-])cc1)c1ccccc1 | 69.7 | – | 22.1 | 11.5 | 36.4 | 802 | –
CC(C)(C)c1ccc(N/C(=N\C(=O)c2ccccc2)NCc2ccccc2)cc1 | 43.2 | – | 17.2 | 25.9 | 65 | 1120 | –
O=C(/N=C(/NCc1ccccc1)Nc1ccccc1)c1ccccc1 | 1.6 | – | – | 22.6 | – | 35.9 | –
COc1ccc(N/C(=N\C(=O)c2ccccc2)NCc2ccccc2)cc1 | 32.9 | – | 21.1 | 25.4 | 39.6 | 837 | –
N=C(N)c1ccc(OCCCCCOc2ccc(C(=N)N)cc2)cc1 [PENTAMIDINE] | 4.7 | 81 | 5.07 | 7.6 | 7 | 35.7 | –
O=C(/N=C(/NCc1ccccc1)Nc1ccc(Br)cc1)c1ccccc1 | 37.7 | 86 | 5.6 | 19.6 | 132 | 738 | Activity (Leishmania amazonensis [13]): Active; Activity [14]: Non-Toxic; Ratio (Mus musculus [2]): 1.2; Activity [15]: Non-Toxic; Ratio (Mus musculus [3]): 1.4; Activity (Leishmania amazonensis [16]): 46%; Activity [17]: Non-Toxic; Activity [6]: 6; Activity (Leishmania amazonensis [18]): Active; Activity [7]: 8; Activity [10]: 7; Activity (Leishmania amazonensis [19]): 60%; Ratio (Mus musculus [12]): 1.6; Activity (Leishmania amazonensis [20]): inactive; Activity (Leishmania amazonensis [21]): Active; Activity (Leishmania amazonensis [22]): Active
O=C(/N=C(/NCc1ccccc1)Nc1ccc(F)cc1)c1ccccc1 | 39.5 | 70 | 19 | 21.9 | 45.5 | 866 | –
Cc1ccc(N/C(=N\C(=O)c2ccccc2)NCc2ccccc2)cc1 | 41.9 | – | 24.2 | 20.9 | 36.2 | 876 | –
O=C(/N=C(/NCc1ccccc1)Nc1ccc(Cl)cc1)c1ccccc1 | 42 | 19 | 41.2 | 19.7 | 20.1 | 827 | –
O=C(/N=C(/NCc1ccccc1)Nc1ccc(C(F)(F)F)cc1)c1ccccc1 | 2.7 | – | 21.4 | 6.8 | 0.8 | 18.6 | –
